Results collected from several papers.
Lines come from different studies, so protocols differ.
Target: SRSF protein kinase 1 (SRPK1, Homo sapiens, UniProt Q96SB4)

Structure (SMILES) | read-out | method | tested at | remaining binding [%]
CN(c1nccc(-c2cnn3ncccc23)n1)C1CC1 | binding | – | 1 µM | 88
CNC(=O)[C@@H]1CC[C@@H](n2c(-c3ccc4cnccc4c3)nc3ccc(C(=O)NCc4cccc(C(N)=O)c4)cc32)C1 | binding | competition with immobilised ligand | 1 µM | 79
COCCOc1nc(-c2ccc(Cl)nc2)nc2c1CN(C(=O)c1ncn3ccccc13)CC2 | cell-free assay | competition with immobilised ligand | 0.1 µM | 86
Cc1cnn2ncc(-c3ccnc(N(C)C)n3)c2c1 | binding | – | 1 µM | 100
CN(C)C(=O)Cn1cc(-c2nc(C3(c4ccc(-c5cnc(N)nc5)cc4)CC3)no2)cn1 | cell-free assay | competition with immobilised ligand | 1 µM | 93
C=CC(=O)N1CCC(C(=O)NCC(=O)N2CCN(c3nc(-c4cnc(N)nc4C(F)F)nc(N4CCOCC4)n3)CC2)CC1 | binding | competition with immobilised ligand | 1 µM | 75
O=C(c1ccc(Nc2nccc(-c3cc4ccccc4s3)n2)cc1)N1CCC(N2CCCC2)CC1 | binding | competition with immobilised ligand | 1 µM | 86
CC1CCCN1c1nccc(-c2cnn3ncccc23)n1 (stereo not drawn) | binding | – | 1 µM | 94
CNCc1ccccc1-c1csc([C@H](C)Nc2nc(C)nc3cc(OC)c(OC)cc23)c1 | cell-free assay | competition with immobilised ligand | 1 µM | 100
Nc1ncc2c(n1)-c1c([nH]c3ccc(C#CC4CC4)cc13)CCCC2 | binding | competition with immobilised ligand | 1 µM | 87
N#Cc1ccc(Nc2ccc3[nH]c(=O)[nH]c3c2)c(Cl)c1 | cell-free assay | competition with immobilised ligand | 1 µM | 95
O=C(NCCCN1CCOCC1)c1ccc(Nc2ncc(Cl)c(-c3ccc(Cl)s3)n2)cc1 | binding | competition with immobilised ligand | 1 µM | 97
Nc1cnc(N2CCc3cc(S(=O)(=O)Nc4c(F)cc(Cl)cc4F)cc(N4CCCC4=O)c32)nc1 | cell-free assay | competition with immobilised ligand | 1 µM | 81
C[C@@H](c1ccc(-n2cnc3c(N)ncnc32)cc1)N1CCc2nn(C)c(Cc3ccccc3)c2C1=O | binding | competition with immobilised ligand | 0.1 µM | 100
CN(C)c1nccc(-c2cnn3ncccc23)n1 | binding | – | 1 µM | 100
O=C(Nc1c[nH]nc1C(=O)NC1CCNCC1)c1cc(F)cc(F)c1 | binding | competition with immobilised ligand | 1 µM | 100
N[C@H]1CCN(c2nccc(-c3cnn4ncccc34)n2)C1 | binding | – | 1 µM | 84
O=C(c1ccc(Nc2ncc(Cl)c(-c3ccc(Cl)s3)n2)cc1)N1CCC(N2CCCC2)CC1 | binding | competition with immobilised ligand | 1 µM | 93
FC(F)(F)Oc1cccc(-c2cnc3ccc(-c4ccncc4)nn23)c1 | binding | competition with immobilised ligand | 5 µM | 70
F[C@@H]1CCN(c2nccc(-c3cnn4ncccc34)n2)C1 | binding | – | 1 µM | 100
CCOCCn1cc(C(=O)Nc2ccc(-n3nc(-c4cccnc4)cc3C(F)(F)F)cn2)ccc1=O | cell-free assay | competition with immobilised ligand | 1 µM | 98
